Results taken from ChEMBL document CHEMBL1134383, “Synthesis and pharmacology of 3-isoxazolol amino acids as selective antagonists at group I metabotropic glutamic acid receptors” (J Med Chem, 2001).

Assays:
[1] = target: Glutamate receptor ionotropic, AMPA (Rattus norvegicus, UniProt P19490+P19491+P19492+P19493); experiment: Binding affinity for AMPA receptor using [3H]AMPA; format: protein-complex assay
In short: (§1)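 Radioligand displacement using [3H]AMPA (AMPA), [3H]KA (kainate) or [3H]CPP (NMDA) on membrane preparations. Mean ± SEM of at least three independent results; one value estimated. Low-solubility compounds tested only at 200 μM.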

Glutamate NMDA receptor = experiment: Displacement of [3H]CPP from NMDA receptor; format: protein-complex assay, Rattus norvegicus; in short: as §1
[2] = target: Glutamate receptor ionotropic, kainate; experiment: Binding affinity for Ionotropic glutamate receptor kainate by [3H]-kainic acid displacement; format: protein-complex assay, Rattus norvegicus; in short: as §1
Rattus norvegicus = organism: Rattus norvegicus; experiment: Excitatory activity in the rat cortical slice model.; format: functional, organism-based
In short: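 Rat cortical slice depolarizations evoked by excitatory amino acids; agonists applied 90 s at each concentration, with receptor selectivity checked using NBQX (AMPA) or CPP (NMDA). Poorly soluble compounds tested up to 200 μM.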

[3] = target: Metabotropic glutamate receptor 1 (Homo sapiens) (UniProt Q13255); experiment: Antagonist activity against mGlu1-alpha receptor in chinese hamster ovary cells using secondary messanger assay determined; format: functional, cell-based; conditions: Cricetulus griseus
In short: (§2)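 Cloned mGluRs measured with second-messenger assays; group I (mGlu1α, mGlu5α), mGlu2 and mGlu4α tested. Compounds tested for agonist and antagonist activity at 1 mM unless otherwise stated. Mean ± SEM of at least two independent results; some values estimated from partial concentration–response curves.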

[4] = target: Metabotropic glutamate receptor 5 (Homo sapiens) (UniProt P41594); experiment: Antagonist activity against mGlu 5a receptor in chinese hamster ovary cells using secondary messanger assay determined; format: functional, cell-based; conditions: Cricetulus griseus; in short: as §2
[5] = target: Metabotropic glutamate receptor 4 (Homo sapiens) (UniProt Q14833); experiment: Antagonist activity against mGlu 4a receptor in chinese hamster ovary cells using secondary messanger assay determined; format: functional, cell-based; conditions: Cricetulus griseus; in short: as §2
[6] = target: Metabotropic glutamate receptor 2 (Homo sapiens) (UniProt Q14416); experiment: Antagonist activity against mGlu 2 receptor in chinese hamster ovary cells using secondary messanger assay determined; format: functional, cell-based; conditions: Cricetulus griseus; in short: as §2
Sequence of Metabotropic glutamate receptor 2 (Homo sapiens) (Q14416 19-872 limits assumed): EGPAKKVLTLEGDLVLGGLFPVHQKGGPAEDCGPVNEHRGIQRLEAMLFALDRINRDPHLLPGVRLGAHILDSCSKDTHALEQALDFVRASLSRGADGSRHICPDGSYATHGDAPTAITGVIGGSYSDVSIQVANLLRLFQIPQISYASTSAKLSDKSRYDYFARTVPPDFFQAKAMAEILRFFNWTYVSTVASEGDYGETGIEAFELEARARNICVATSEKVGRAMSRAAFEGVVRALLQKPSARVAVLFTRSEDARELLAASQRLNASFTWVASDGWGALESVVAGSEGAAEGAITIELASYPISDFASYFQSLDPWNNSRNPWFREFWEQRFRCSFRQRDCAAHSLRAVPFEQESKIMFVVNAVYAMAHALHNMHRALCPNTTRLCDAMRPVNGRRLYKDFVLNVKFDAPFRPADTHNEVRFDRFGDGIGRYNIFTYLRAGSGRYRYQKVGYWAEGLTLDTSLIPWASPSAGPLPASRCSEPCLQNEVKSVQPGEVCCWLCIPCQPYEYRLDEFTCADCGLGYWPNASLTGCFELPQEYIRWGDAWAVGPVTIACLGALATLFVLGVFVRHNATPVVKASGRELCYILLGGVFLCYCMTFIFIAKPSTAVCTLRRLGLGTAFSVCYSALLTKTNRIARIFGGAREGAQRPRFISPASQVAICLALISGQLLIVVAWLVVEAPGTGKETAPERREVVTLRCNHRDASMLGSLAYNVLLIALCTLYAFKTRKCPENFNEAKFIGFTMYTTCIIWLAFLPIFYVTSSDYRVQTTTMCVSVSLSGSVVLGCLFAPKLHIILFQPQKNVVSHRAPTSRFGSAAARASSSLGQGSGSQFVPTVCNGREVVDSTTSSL

Sequence of Metabotropic glutamate receptor 5 (Homo sapiens) (P41594 21-1212 limits assumed): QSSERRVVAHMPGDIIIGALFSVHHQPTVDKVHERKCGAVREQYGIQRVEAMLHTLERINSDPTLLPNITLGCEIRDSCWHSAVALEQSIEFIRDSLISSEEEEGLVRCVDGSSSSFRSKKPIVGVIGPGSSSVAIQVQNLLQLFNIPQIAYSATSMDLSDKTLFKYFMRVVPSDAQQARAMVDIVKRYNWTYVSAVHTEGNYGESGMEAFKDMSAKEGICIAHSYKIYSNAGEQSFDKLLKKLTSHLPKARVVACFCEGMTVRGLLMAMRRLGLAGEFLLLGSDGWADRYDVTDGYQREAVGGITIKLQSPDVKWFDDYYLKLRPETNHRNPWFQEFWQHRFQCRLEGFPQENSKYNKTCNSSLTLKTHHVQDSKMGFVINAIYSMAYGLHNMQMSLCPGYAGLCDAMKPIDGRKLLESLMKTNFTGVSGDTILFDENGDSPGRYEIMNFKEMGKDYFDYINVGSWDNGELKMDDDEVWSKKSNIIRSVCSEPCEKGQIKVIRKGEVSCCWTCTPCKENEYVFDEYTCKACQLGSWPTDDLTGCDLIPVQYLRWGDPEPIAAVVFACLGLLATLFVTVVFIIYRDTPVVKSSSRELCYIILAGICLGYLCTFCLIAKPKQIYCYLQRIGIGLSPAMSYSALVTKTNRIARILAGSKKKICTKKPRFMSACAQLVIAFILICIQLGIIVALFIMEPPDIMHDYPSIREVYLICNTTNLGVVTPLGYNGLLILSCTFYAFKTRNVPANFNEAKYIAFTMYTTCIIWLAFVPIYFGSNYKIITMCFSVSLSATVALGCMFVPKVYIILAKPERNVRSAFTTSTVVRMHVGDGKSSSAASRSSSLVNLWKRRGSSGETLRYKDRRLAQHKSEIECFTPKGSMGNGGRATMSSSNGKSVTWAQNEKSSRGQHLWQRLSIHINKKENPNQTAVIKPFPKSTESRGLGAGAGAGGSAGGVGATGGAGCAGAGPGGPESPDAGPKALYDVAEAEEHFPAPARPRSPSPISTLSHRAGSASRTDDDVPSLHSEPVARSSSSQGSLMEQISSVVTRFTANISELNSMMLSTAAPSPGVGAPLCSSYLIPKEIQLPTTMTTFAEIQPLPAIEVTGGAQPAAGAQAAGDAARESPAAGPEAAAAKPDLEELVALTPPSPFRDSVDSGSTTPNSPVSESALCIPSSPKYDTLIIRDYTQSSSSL
Sequence of Metabotropic glutamate receptor 1 (Homo sapiens) (Q13255 19-1194 limits assumed): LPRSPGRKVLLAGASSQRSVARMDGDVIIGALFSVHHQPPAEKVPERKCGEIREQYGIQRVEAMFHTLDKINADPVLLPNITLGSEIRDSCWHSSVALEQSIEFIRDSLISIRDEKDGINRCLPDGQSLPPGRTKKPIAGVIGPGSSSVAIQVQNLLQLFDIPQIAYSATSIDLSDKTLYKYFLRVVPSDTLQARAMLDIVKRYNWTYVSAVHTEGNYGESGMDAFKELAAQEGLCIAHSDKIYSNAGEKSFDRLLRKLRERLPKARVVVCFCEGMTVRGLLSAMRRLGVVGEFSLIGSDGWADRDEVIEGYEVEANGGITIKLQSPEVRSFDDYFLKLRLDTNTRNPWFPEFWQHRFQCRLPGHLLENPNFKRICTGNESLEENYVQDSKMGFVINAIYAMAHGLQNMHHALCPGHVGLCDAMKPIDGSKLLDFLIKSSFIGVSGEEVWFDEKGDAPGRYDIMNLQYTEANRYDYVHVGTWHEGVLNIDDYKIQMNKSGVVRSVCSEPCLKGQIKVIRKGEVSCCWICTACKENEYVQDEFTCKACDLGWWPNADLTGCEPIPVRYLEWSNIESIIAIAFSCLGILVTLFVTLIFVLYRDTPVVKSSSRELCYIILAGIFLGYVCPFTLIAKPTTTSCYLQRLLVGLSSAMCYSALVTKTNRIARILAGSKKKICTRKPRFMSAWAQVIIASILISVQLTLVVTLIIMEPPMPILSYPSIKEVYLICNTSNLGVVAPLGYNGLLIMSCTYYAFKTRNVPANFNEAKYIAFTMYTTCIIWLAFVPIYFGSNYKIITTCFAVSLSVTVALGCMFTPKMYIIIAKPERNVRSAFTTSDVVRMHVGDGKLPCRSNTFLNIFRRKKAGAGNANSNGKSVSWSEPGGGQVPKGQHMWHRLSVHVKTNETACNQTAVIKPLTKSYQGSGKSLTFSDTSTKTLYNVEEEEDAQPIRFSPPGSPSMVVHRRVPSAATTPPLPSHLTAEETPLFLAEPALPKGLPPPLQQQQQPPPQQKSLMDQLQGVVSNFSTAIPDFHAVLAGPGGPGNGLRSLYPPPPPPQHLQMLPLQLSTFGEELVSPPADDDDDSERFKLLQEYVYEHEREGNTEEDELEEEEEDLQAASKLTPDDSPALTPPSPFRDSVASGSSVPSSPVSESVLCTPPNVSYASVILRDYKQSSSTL
Sequence of Metabotropic glutamate receptor 4 (Homo sapiens) (Q14833 whole entry): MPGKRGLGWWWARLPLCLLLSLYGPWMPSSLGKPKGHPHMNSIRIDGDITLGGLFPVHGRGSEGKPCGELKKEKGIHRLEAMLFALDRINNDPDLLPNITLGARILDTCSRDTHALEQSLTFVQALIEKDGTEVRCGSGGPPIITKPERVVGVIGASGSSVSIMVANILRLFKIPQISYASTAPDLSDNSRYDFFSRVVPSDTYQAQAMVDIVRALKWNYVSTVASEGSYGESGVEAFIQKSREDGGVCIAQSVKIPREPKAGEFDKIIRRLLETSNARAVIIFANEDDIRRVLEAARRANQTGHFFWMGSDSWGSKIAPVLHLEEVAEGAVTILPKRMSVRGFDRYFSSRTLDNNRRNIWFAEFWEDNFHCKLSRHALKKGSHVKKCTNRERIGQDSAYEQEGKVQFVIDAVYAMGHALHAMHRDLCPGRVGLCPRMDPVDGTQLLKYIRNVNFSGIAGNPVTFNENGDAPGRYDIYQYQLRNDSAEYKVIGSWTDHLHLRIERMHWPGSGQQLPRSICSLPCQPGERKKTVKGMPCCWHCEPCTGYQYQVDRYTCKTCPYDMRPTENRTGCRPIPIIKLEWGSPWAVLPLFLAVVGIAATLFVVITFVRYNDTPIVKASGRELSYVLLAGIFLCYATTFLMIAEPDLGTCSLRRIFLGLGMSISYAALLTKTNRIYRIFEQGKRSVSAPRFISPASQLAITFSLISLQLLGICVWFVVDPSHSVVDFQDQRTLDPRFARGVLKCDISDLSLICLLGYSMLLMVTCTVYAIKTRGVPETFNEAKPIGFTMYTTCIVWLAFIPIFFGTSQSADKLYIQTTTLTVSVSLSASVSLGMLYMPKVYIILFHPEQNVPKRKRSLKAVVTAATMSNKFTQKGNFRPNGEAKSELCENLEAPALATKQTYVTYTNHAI

SMILES: CCCCCCc1c(O)noc1CC(N)C(=O)O (stereo not drawn)
- IC50 [1]: > 100 µM
- IC50 (Glutamate NMDA receptor): > 100 µM
- IC50 [2]: > 100 µM
- EC50 (Rattus norvegicus): > 1000 µM

SMILES: Cc1c(O)noc1CC(N)C(=O)O (stereo not drawn)
- IC50 [1]: 0.32 µM
- EC50 (Rattus norvegicus): 18 µM

SMILES: CCCCCCc1c(O)noc1C[C@H](N)C(=O)O
- IC50 [1]: > 100 µM
- Kb [3]: 30 µM
- IC50 (Glutamate NMDA receptor): > 100 µM
- Kb [4]: 61 µM
- IC50 [2]: > 100 µM
- EC50 (Rattus norvegicus): > 1000 µM

SMILES: CCCCCc1c(O)noc1CC(N)C(=O)O (stereo not drawn)
- IC50 [1]: 11 µM
- IC50 (Glutamate NMDA receptor): > 100 µM
- IC50 [2]: > 100 µM
- EC50 (Rattus norvegicus): 630 µM

SMILES: CCCCCCCc1c(O)noc1CC(N)C(=O)O (stereo not drawn)
- IC50 [1]: > 100 µM
- IC50 (Glutamate NMDA receptor): > 100 µM
- IC50 [2]: > 100 µM
- EC50 (Rattus norvegicus): > 500 µM

SMILES: CCCCc1c(O)noc1C[C@H](N)C(=O)O
- Kb [4]: 97 µM

SMILES: NC(Cc1onc(O)c1-c1ccccc1)C(=O)O (stereo not drawn)
- IC50 [1]: 39 µM
- IC50 (Glutamate NMDA receptor): > 100 µM
- IC50 [2]: > 100 µM
- EC50 (Rattus norvegicus): 590 µM

SMILES: N[C@@H](Cc1cc(=O)[nH]o1)C(=O)O
- IC50 [1]: 0.8 µM
- IC50 (Glutamate NMDA receptor): > 100 µM
- IC50 [2]: > 100 µM
- EC50 (Rattus norvegicus): 330 µM

SMILES: N[C@@H](Cc1onc(O)c1-c1ccccc1)C(=O)O
- IC50 [1]: 23 µM
- IC50 (Glutamate NMDA receptor): > 100 µM
- IC50 [2]: > 100 µM
- EC50 (Rattus norvegicus): 395 µM

SMILES: N[C@H](Cc1onc(O)c1-c1ccccc1)C(=O)O
- IC50 [1]: > 100 µM
- IC50 (Glutamate NMDA receptor): 31 µM
- IC50 [2]: > 100 µM
- EC50 (Rattus norvegicus): > 1000 µM

SMILES: CCCCCCCCc1c(O)noc1CC(N)C(=O)O (stereo not drawn)
- Kb [3]: > 100 µM
- EC50 (Rattus norvegicus): > 500 µM
- Kb [5]: > 100 µM
- Kb [6]: > 100 µM

SMILES: CCCCCCc1c(O)noc1C[C@@H](N)C(=O)O
- IC50 [1]: > 100 µM
- IC50 (Glutamate NMDA receptor): > 100 µM
- IC50 [2]: > 100 µM
- EC50 (Rattus norvegicus): > 1000 µM

SMILES: CCCCc1c(C[C@H](N)C(=O)O)o[nH]c1=O
- IC50 [1]: 0.48 µM
- IC50 (Glutamate NMDA receptor): > 100 µM
- IC50 [2]: > 100 µM
